Data: ChEMBL document CHEMBL3352312, “Synthesis of linear and cyclic guazatine derivatives endowed with antibacterial activity” (Bioorg Med Chem Lett, 2014)

Tests used:
Aeromonas hydrophila = test: Antibacterial activity against Aeromonas hydrophila ATCC 7966 after 16 to 18 hrs by microbroth dilution method; format: functional
How it was run: (§1)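 Broth microdilution in Mueller–Hinton broth following CLSI recommendations. Strains came from ATCC or CCUG collections or the authors' clinical isolates. Compounds were dissolved in DMSO as a 100 mg/ml stock and then diluted in culture medium. Inoculum was 5 × 10⁴ CFU/well. MIC was read after 16–18 h incubation at 35–37 °C.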

[1] = Apparent permeability of the compound assessed as membrane retention at pH 7.4 after 5 hrs by PAMPA; format: physicochemical; conditions: pH 7.4, 5 h
How it was run: (§2)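 Parallel artificial membrane permeability assay run at physiological pH 7.4 and at alkaline pH 10.0, the duodenal-like condition, as a gastrointestinal permeability model. Apparent permeability (P_app) is reported in nm/s, together with the percentage of compound retained in the membrane.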

[2] = Ratio of CC50 for human HeLa cells to MIC for Escherichia coli CCUGT
Staphylococcus warneri = test: Antibacterial activity against penicillin/aminoglycoside-resistant Staphylococcus warneri SI-5/2011 after 16 to 18 hrs by microbroth dilution method; format: functional
How it was run: (§3)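 Broth microdilution MIC per CLSI in Mueller–Hinton broth. Inoculum 5 × 10⁴ CFU/well. Compounds dissolved in DMSO at 100 mg/ml, then diluted in culture medium. Plates incubated 16–18 h at 35–37 °C before reading the MIC. Strains were taken from ATCC or CCUG collections or from the authors' clinical isolate collection.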

[3] = Cytotoxicity against human HeLa cells after 48 hrs; format: cell-based
[4] = Apparent permeability of the compound assessed as membrane retention at pH 10.0 after 5 hrs by PAMPA; format: physicochemical; conditions: pH 10, 5 h; how it was run: as §2
[5] = test system: Staphylococcus epidermidis; test: Antibacterial activity against Staphylococcus epidermidis ATCC 14990 after 16 to 18 hrs by microbroth dilution method; format: functional; how it was run: as §1
[6] = Cytotoxicity against human HeLa cells after 24 hrs; format: cell-based
Staphylococcus aureus [7] = test: Antibacterial activity against Staphylococcus aureus ATCC 25923 after 16 to 18 hrs by microbroth dilution method; format: functional; how it was run: as §3
[8] = Ratio of CC50 for human HeLa cells to MIC for Klebsiella pneumoniae 7023
[9] = Apparent permeability of the compound at pH 10.0 after 5 hrs by PAMPA; format: physicochemical; how it was run: as §2
[10] = test system: Stenotrophomonas maltophilia; test: Antibacterial activity against penicillin/expanded-spectrum cephalosporin/carbapenem/monobactam/aminoglycoside/trimethoprim/sulfamethoxazole/fosfomycin-resistant Stenotrophomonas maltophilia 634/08 after 16 to 18 hrs by microbroth dilution method; format: functional; how it was run: as §3
Acinetobacter baumannii [11] = test: Antibacterial activity against penicillin/expanded-spectrum cephalosporin/carbapenem/aztreonam/aminoglycoside/fluoroquinolone/fosfomycin/trimethoprim/sulfamethoxazole-resistant Acinetobacter baumannii AC-54/97 after 16 to 18 hrs by microbroth dilution method; format: functional; how it was run: as §3
Klebsiella pneumoniae [12] = test: Antibacterial activity against Klebsiella pneumoniae ATCC 13833 after 16 to 18 hrs by microbroth dilution method; format: functional; how it was run: as §1
[13] = Apparent permeability of the compound at pH 7.4 after 5 hrs by PAMPA; format: physicochemical; how it was run: as §2
Staphylococcus aureus [14] = test: Antibacterial activity against penicillin-resistant Staphylococcus aureus ATCC 43300 after 16 to 18 hrs by microbroth dilution method; format: functional; how it was run: as §3
Enterococcus faecalis = test: Antibacterial activity against Enterococcus faecalis ATCC 19433 after 16 to 18 hrs by microbroth dilution method; format: functional; how it was run: as §1
Bacillus subtilis = test: Antibacterial activity against Bacillus subtilis ATCC 6633 after 16 to 18 hrs by microbroth dilution method; format: functional; how it was run: as §1
Staphylococcus aureus [15] = test: Antibacterial activity against glycopeptide-resistant Staphylococcus aureus ATCC 700699 (VanA) after 16 to 18 hrs by microbroth dilution method; format: functional; how it was run: as §3
Streptococcus pyogenes = test: Antibacterial activity against Streptococcus pyogenes ATCC 12344 after 16 to 18 hrs by microbroth dilution method; format: functional; how it was run: as §1
[16] = Solubility of the compound in pure water at 1.2 mg after 24 to 36 hrs by LC-MS/MS analysis; format: physicochemical
Pseudomonas aeruginosa [17] = test: Antibacterial activity against penicillin/expanded-spectrum cephalosporin/carbapenem/monobactam/aminoglycoside/fluoroquinolone-resistant Pseudomonas aeruginosa VR-143/97 after 16 to 18 hrs by microbroth dilution method; format: functional; how it was run: as §3
Pseudomonas aeruginosa [18] = test: Antibacterial activity against Pseudomonas aeruginosa ATCC 27853 after 16 to 18 hrs by microbroth dilution method; format: functional; how it was run: as §1
Alcaligenes faecalis = test: Antibacterial activity against expanded-spectrum cephalosporin/carbapenem/monobactam-resistant Alcaligenes faecalis 424/98 after 16 to 18 hrs by microbroth dilution method; format: functional; how it was run: as §3
[19] = test system: Achromobacter xylosoxidans; test: Antibacterial activity against penicillin/expanded-spectrum cephalosporin/carbapenem/aminoglycoside-resistant Achromobacter xylosoxidans AX 22 after 16 to 18 hrs by microbroth dilution method; format: functional; how it was run: as §3
Escherichia coli = test: Antibacterial activity against Escherichia coli CCUGT after 16 to 18 hrs by microbroth dilution method; format: functional; how it was run: as §1
[20] = test system: Staphylococcus haemolyticus; test: Antibacterial activity against aminoglycoside-resistant Staphylococcus haemolyticus SI-6/2011 after 16 to 18 hrs by microbroth dilution method; format: functional; how it was run: as §3
Enterobacter cloacae = test: Antibacterial activity against penicillin/CEPH/carbapenem/aminoglycoside/fluoroquinolone-resistant Enterobacter cloacae VA-417/02 after 16 to 18 hrs by microbroth dilution method; format: functional; how it was run: as §3
Acinetobacter baumannii [21] = test: Antibacterial activity against Acinetobacter baumannii ATCC 17978 after 16 to 18 hrs by microbroth dilution method; format: functional; how it was run: as §1
Pseudomonas aeruginosa [22] = test: Antibacterial activity against penicillin/expanded-spectrum cephalosporin/carbapenem/aminoglycoside-resistant Pseudomonas aeruginosa 101/1477 after 16 to 18 hrs by microbroth dilution method; format: functional; how it was run: as §3
Albumin = Albumin (Homo sapiens, UniProt P02768); test: Binding affinity to human serum albumin after 30 mins by fluorescence spectroscopic analysis; format: ADME
Sequence of Albumin (P02768 whole entry): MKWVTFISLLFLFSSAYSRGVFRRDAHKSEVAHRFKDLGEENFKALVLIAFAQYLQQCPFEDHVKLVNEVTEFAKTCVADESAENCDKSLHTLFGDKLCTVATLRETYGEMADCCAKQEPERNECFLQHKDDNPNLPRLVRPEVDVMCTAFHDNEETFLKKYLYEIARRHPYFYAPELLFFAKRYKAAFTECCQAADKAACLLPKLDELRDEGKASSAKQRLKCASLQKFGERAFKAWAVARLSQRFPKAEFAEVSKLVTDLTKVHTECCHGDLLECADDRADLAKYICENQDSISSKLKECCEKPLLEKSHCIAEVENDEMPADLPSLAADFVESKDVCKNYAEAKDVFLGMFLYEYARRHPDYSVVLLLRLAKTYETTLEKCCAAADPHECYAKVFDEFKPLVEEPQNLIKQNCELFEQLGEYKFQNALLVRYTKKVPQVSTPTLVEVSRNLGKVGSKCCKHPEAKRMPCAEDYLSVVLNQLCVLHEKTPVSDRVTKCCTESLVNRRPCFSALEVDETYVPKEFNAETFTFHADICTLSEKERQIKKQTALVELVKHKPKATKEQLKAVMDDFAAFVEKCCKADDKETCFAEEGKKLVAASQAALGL

[23] = test system: Elizabethkingia meningoseptica; test: Antibacterial activity against Elizabethkingia meningoseptica CCUG 4310 after 16 to 18 hrs by microbroth dilution method; format: functional; how it was run: as §1
Staphylococcus hominis = test: Antibacterial activity against linezolid-resistant Staphylococcus hominis SI-7/2011 after 16 to 18 hrs by microbroth dilution method; format: functional; how it was run: as §3
[24] = Metabolic stability in human liver microsomes after 60 mins by LC-UV-MS analysis; format: ADME; conditions: read-out: Stability
Klebsiella pneumoniae [25] = test: Antibacterial activity against penicillin/expanded-spectrum cephalosporin/carbapenem/aminoglycoside/fluoroquinolone/trimethoprim/sulfamethoxazole-resistant Klebsiella pneumoniae 7023 after 16 to 18 hrs by microbroth dilution method; format: functional; how it was run: as §3

With `N=C(N)NCCCCCCCCNCCCCCCCCNC(=N)NCC1CC1.O=C(O)C(F)(F)F.O=C(O)C(F)(F)F.O=C(O)C(F)(F)F` as the compound, how does the MIC (Aeromonas hydrophila) read?
The MIC was 8 µg/mL.

What about the Papp [1] of the same compound?
The Papp was 8.8%.

And the Ratio [2]?
Its Ratio is “>=70”.

And the MIC (Staphylococcus warneri)?
Its MIC is 2 µg/mL.

And the CC50 at 48 h [3]?
Its CC50 at 48 h is 62 µM.

What about the Papp [4] of the same compound?
The Papp was 60.6%.

What about the MIC [5] of the same compound?
The MIC was 0.5 µg/mL.

What about the CC50 at 24 h [6] of the same compound?
Its CC50 at 24 h is 92.6 µM.

And the MIC (Staphylococcus aureus [7])?
The MIC was 4 µg/mL.

What about the Ratio [8] of the same compound?
The Ratio was “>=70”.

And the Papp at 5 h [9]?
The Papp at 5 h was 16.7 ×10⁻⁶ cm/s.

What about the MIC [10] of the same compound?
The MIC was 4 µg/mL.

And the MIC (Acinetobacter baumannii [11])?
The MIC was 4 µg/mL.

What about the MIC (Klebsiella pneumoniae [12]) of the same compound?
The MIC was 1 µg/mL.

And the Papp at 5 h [13]?
Its Papp at 5 h is 0.95 ×10⁻⁶ cm/s.

And the MIC (Staphylococcus aureus [14])?
The MIC was 4 µg/mL.

And the MIC (Enterococcus faecalis)?
The MIC was 1 µg/mL.

What about the MIC (Bacillus subtilis) of the same compound?
The MIC was 0.5 µg/mL.

What about the MIC (Staphylococcus aureus [15]) of the same compound?
The MIC was 4 µg/mL.

What about the MIC (Streptococcus pyogenes) of the same compound?
The MIC was less than 0.125 µg/mL.

And the solubility [16]?
Its solubility is 966 µg/mL.

What about the MIC (Pseudomonas aeruginosa [17]) of the same compound?
The MIC was 8 µg/mL.

What about the MIC (Pseudomonas aeruginosa [18]) of the same compound?
Its MIC is 8 µg/mL.

What about the MIC (Alcaligenes faecalis) of the same compound?
The MIC was 4 µg/mL.

What about the MIC [19] of the same compound?
The MIC was 4 µg/mL.

What about the MIC (Escherichia coli) of the same compound?
Its MIC is 0.5 µg/mL.

What about the MIC [20] of the same compound?
The MIC was 2 µg/mL.

What about the MIC (Enterobacter cloacae) of the same compound?
Its MIC is 2 µg/mL.

What about the MIC (Acinetobacter baumannii [21]) of the same compound?
The MIC was 4 µg/mL.

What about the MIC (Pseudomonas aeruginosa [22]) of the same compound?
Its MIC is 8 µg/mL.

What about the Kd (Albumin) of the same compound?
The Kd was 26.5 µM.

And the MIC [23]?
The MIC was 32 µg/mL.

And the MIC (Staphylococcus hominis)?
The MIC was 2 µg/mL.

And the remaining at 1 h [24]?
The remaining at 1 h was greater than 99%.

What about the MIC (Klebsiella pneumoniae [25]) of the same compound?
The MIC was 2 µg/mL.
